These results are taken from the M2OR odorant receptor database.

Molecules are shown by their SMILES.

UniProt Q9WVD9, sequence (Q9WVD9 as listed by the source): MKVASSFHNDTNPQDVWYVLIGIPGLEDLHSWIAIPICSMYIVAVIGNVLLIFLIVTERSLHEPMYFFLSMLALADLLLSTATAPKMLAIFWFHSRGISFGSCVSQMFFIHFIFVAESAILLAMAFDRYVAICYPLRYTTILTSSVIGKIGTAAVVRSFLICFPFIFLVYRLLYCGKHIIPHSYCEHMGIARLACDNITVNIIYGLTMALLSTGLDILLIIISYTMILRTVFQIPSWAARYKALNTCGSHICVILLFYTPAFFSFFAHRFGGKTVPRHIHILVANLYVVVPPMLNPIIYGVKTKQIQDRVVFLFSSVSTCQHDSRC

For the first assay, the target named is UniProt Q9WVD9. As to conditions: stereoisomer not certain. Put shortly:
(§1)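 Values were gathered from published papers (main text and supplementary material), with extra details requested from the original authors when needed, and checked for typos and inconsistencies. Each receptor–molecule pair is called responsive (active) if the original authors judged the measured signal statistically different from baseline, and non-responsive (inactive) otherwise. Assay methods varied by source, often transient mammalian cell-line luciferase assays. Recorded details include cell line, G-protein, co-transfected protein and tags.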
As to `CC12CCC(CC1=O)C2(C)C` (centres undefined), the “odorant receptor agonist call” value was “inactive”.
On the same count and under the same terms, then `CCC(=O)C(=O)CC`, with “inactive”; and `CC(=O)OCc1ccccc1`, with “inactive”.
The same measure, in the same setting: then `CCCCCCCCS`, with “inactive”; and `CCCCOC(=O)C(C)OC(=O)CCC` (centres undefined), with “inactive”; and `CCCCCCC(C)=O`, with “inactive”.
Same read-out and setting: then `CCCCC(=O)CC`, with “inactive”; and `CCCCC(C)=O`, with “inactive”; and `CCCCCCCCC(=O)O`, with “inactive”.
Regarding `CCCCOC=O`, the “odorant receptor agonist call” value was “inactive”.
Turning to `CCCCCCCC(C)=O`, the “odorant receptor agonist call” value is “inactive”.
The same measure, in the same setting: then `O=C1CCOc2ccccc21`, with “inactive”; and `O=C(c1ccccc1)c1ccccc1`, with “inactive”.
On the same count and under the same terms, then `CCCCCC=O`, with “inactive”.
On the same count and under the same terms, then `CC(=O)OCC=C(C)C`, with “inactive”; and `CCCCCCCCO`, with “inactive”.
With `O=c1ccc2ccccc2o1`, the “odorant receptor agonist call” value is “inactive”.
Still for that read-out and setting: then `CCCCCCO`, with “inactive”; and `CCCCCCC(=O)[O-].[H+]`, with “active”; and `CCCCCCCC(=O)[O-].[H+]`, with “inactive”.
Still for that read-out and setting: then `C=C(C)C1CCC(C)C(=O)C1` (centres undefined), with “inactive”.
Still for that read-out and setting: then `CCCCCCCCCS`, with “inactive”.

The next assay addresses T1, UniProt Q9WVN5.
T1 sequence (whole entry): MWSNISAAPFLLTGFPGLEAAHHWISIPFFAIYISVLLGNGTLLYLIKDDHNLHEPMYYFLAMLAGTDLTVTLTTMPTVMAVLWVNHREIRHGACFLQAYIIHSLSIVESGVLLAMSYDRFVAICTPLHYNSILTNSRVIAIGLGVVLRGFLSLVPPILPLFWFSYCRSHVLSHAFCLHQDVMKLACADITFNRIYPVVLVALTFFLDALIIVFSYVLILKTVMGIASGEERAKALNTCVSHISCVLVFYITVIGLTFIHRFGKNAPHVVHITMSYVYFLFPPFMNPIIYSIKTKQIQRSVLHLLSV
As to conditions: stereoisomer not certain. Put shortly: as §1
Turning to `CC12CCC(CC1=O)C2(C)C` (centres undefined), the “odorant receptor agonist call” value is “inactive”.
The same measure, in the same setting: then `CCC(=O)C(=O)CC`, with “inactive”; and `CC(=O)OCc1ccccc1`, with “inactive”; and `CCCCCCCCS`, with “inactive”.
Same read-out and setting: then `CCCCOC(=O)C(C)OC(=O)CCC` (centres undefined), with “inactive”.
Still for that read-out and setting: then `CCCCCCC(C)=O`, with “inactive”.
As to `CCCCC(=O)CC`, the “odorant receptor agonist call” value is “inactive”.
Still for that read-out and setting: in the case of `CCCCC(C)=O` it was “inactive”; in that of `CCCCCCCCC(=O)O`, “inactive”; in that of `CCCCOC=O`, “inactive”.
On the same count and under the same terms, then `CCCCCCCC(C)=O`, with “inactive”.
Same read-out and setting: in the case of `O=C1CCOc2ccccc21` it was “inactive”; in that of `O=C(c1ccccc1)c1ccccc1`, “inactive”; in that of `CCCCCC=O`, “active”.
With `CC(=O)OCC=C(C)C`, the “odorant receptor agonist call” value is “inactive”.
Same read-out and setting: then `CCCCCCCCO`, with “inactive”; and `O=c1ccc2ccccc2o1`, with “inactive”; and `CCCCCCO`, with “inactive”.
Regarding `CCCCCCC(=O)[O-].[H+]`, the “odorant receptor agonist call” value was “active”.
Still for that read-out and setting: in the case of `CCCCCCCC(=O)[O-].[H+]` it was “inactive”; in that of `C=C(C)C1CCC(C)C(=O)C1` (centres undefined), “inactive”; in that of `CCCCCCCCCS`, “inactive”.
